The source made the active and inactive calls. The rule behind the calls is not given here.
Tests used:
Trypanosoma cruzi [1] = assay: Growth inhibition of Trypanosoma cruzi epimastigotes Tulahuen 2 at 25 uM; assay type: functional; conditions: for inhibition of growth at 25 µM: read-out: GI
In short: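 Epimastigotes in BHI-Tryptose + 5% FBS at 28 °C, inoculated at 1×10^6 cells/mL from 10-day stationary culture. Drug tested at 25 μM from DMSO stock (final DMSO ≤0.4%; 0.4% DMSO control). Inhibition % = {1 − [(Ap − A0p)/(Ac − A0c)]}×100 using A600 at day 0 and day 5. Means of three experiments.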

Trypanosoma cruzi [2] = assay: Growth inhibition of Trypanosoma cruzi epimastigotes Tulahuen 2; assay type: functional, organism-based
In short: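 Epimastigotes grown axenically at 28 °C in BHI-Tryptose with 5% FBS. Stationary-phase (10-day) cells inoculated at 1×10^6 cells/mL into medium with drug (DMSO stock, final DMSO ≤0.4%; 0.4% DMSO control). Growth followed by A600 daily. IC50 = concentration reducing the day-5 absorbance ratio vs control to 50%, over increasing concentrations. Means of three experiments.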

Trypanosoma cruzi [3] = assay: Increase in alanine metabolite excretion in cell free medium of Trypanosoma cruzi Y relative to control; assay type: functional, organism-based
In short: (§1)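 Parasites treated with compound for 2 days. 5 mL of culture centrifuged at 1500g, 10 min, 4 °C. Parasite-free supernatant stored at −20 °C, then analysed by 1H NMR. Metabolite signals confirmed by spiking and by a 4 µg/mL standard in phosphate buffer pH 7.4. Increase expressed as % relative to untreated cells.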

Trypanosoma cruzi [4] = assay: Increase in glycine metabolite excretion in cell free medium of Trypanosoma cruzi Y relative to control; assay type: functional, organism-based; in short: as §1
Trypanosoma cruzi [5] = assay: Increase in acetate metabolite excretion in cell free medium of Trypanosoma cruzi Y relative to control; assay type: functional, organism-based; in short: as §1
Trypanosoma cruzi [6] = assay: Increase in lactose metabolite excretion in cell free medium of Trypanosoma cruzi Y relative to control; assay type: functional, organism-based; conditions: in the assay text read “lactate” for “lactose”; in short: as §1

SMILES	inhibition of growth at 25 µM (Trypanosoma cruzi [1]) [%]	IC50 (Trypanosoma cruzi [2]) [µM]	other results
Oc1ccccc1C1N(Cc2ccc(Cl)cc2)CCN1Cc1ccc(Cl)cc1	86.8	4.3	
COc1ccc(CN2CCN(Cc3ccc(OC)cc3)C2c2cccc([N+](=O)[O-])c2)cc1	93	23	
Clc1ccc(CN2CCN(Cc3ccc(Cl)cc3)C2)cc1	100	10.3	
Clc1ccc(CN2CCN(Cc3ccc(Cl)cc3)C2c2ccco2)cc1	89.4	4.3	
c1ccc(C2N(c3ccccc3)CCN2c2ccccc2)cc1	39.6		
Cc1ccc(CN2CCN(Cc3ccc(C)cc3)C2c2cccc(Cl)c2)cc1	99	13.4	
O=[N+]([O-])c1ccc(C2N(Cc3ccc(Cl)cc3)CCN2Cc2ccc(Cl)cc2)cc1	100	14.5	
c1ccc(N2CCN(c3ccccc3)C2)cc1	12.3		
Cc1ccc(N2CCN(Cc3ccccc3)C2c2ccccc2)cc1 (stereo unspecified)	46		
COc1ccc(CN2CCN(Cc3ccc(OC)cc3)C2c2ccc(Cl)cc2)cc1	100	14.9	
Clc1ccc(C2N(Cc3ccc(Cl)c(Cl)c3)CCN2Cc2ccc(Cl)c(Cl)c2)cc1	50	25	
Clc1ccc(CN2CCN(Cc3ccc(Cl)cc3)C2c2ccccc2)cc1	94.5	5	
COc1ccc(CN2CCN(Cc3ccc(OC)cc3)C2c2ccccc2Cl)cc1	49	25.3	
Cc1ccc(N2CCN(Cc3ccccc3)C2)cc1	44.2		
Clc1ccc(CN2CCN(Cc3ccc(Cl)cc3)C2c2cccc(Cl)c2)cc1	100	4.7	
Clc1ccc(C2N(Cc3ccccc3)CCN2Cc2ccccc2)cc1	60	23.5	
c1ccc(N2CCN(CN3CCN(c4ccccc4)C3)C2)cc1	0		
Clc1cccc(N2CCN(CN3CCN(c4cccc(Cl)c4)C3)C2)c1	8		
Cc1ccc(CN2CCN(Cc3ccc(C)cc3)C2c2ccccc2)cc1	100	12.5	

SMILES	inhibition of growth at 25 µM (Trypanosoma cruzi [1]) [%]	IC50 (Trypanosoma cruzi [2]) [µM]	other results
Clc1cccc(CN2CCN(Cc3cccc(Cl)c3)C2c2ccccc2)c1	100	14.7	
c1ccc(CN2CCN(Cc3ccccc3)C2c2ccccc2)cc1	63		
Clc1ccc(CN2CCN(Cc3ccc(Cl)cc3)C2c2ccc(Cl)c(Cl)c2)cc1	92	9	
Oc1cccc(C2N(Cc3ccc(Cl)cc3)CCN2Cc2ccc(Cl)cc2)c1	97.4	4.6	Activity (Trypanosoma cruzi [3]): 40%; Activity (Trypanosoma cruzi [4]): 60%; Activity (Trypanosoma cruzi [5]): 60%; Activity (Trypanosoma cruzi [6]): 30%
COc1ccc(N2CCN(CN3CCN(c4ccc(OC)cc4)C3)C2)cc1	0		
COc1ccc(CN2CCN(Cc3ccc(OC)cc3)C2c2ccc(Cl)c(Cl)c2)cc1	91	16	
CC1N(c2ccccc2)CCN1c1ccccc1	12.4		
Oc1ccccc1CNCCNCc1ccccc1O			Activity (Trypanosoma cruzi [1]): inactive
Clc1ccc(CN2CCN(Cc3ccc(Cl)c(Cl)c3)C2c2ccccc2)cc1Cl	100	6.4	
Clc1cccc(CN2CCN(Cc3cccc(Cl)c3)C2)c1	100	9.7	
COc1ccc(CN2CCN(Cc3ccc(OC)cc3)C2c2ccccc2)cc1	75.3	1.1	
COc1ccc(CN2CCN(Cc3ccc(OC)cc3)C2c2cccc(Cl)c2)cc1	95	14	
Cc1ccc(CN2CCN(Cc3ccc(C)cc3)C2c2ccc(Cl)cc2)cc1	100	9	
CC1CS(=O)(=O)CCN1/N=C/c1ccc([N+](=O)[O-])o1 (stereo unspecified) [NIFURTIMOX]	100		
Cc1ccc(N2CCN(CN3CCN(c4ccc(C)cc4)C3)C2)cc1	0		
Clc1ccc(CN2CCN(Cc3ccc(Cl)cc3)C2c2ccccc2Cl)cc1	100	11	
COc1ccc(CN2CCN(Cc3ccc(OC)cc3)C2c2ccc([N+](=O)[O-])cc2)cc1	83	16.5	
Clc1ccc(N2CCN(CN3CCN(c4ccc(Cl)cc4)C3)C2)cc1	0		
Clc1ccc(CN2CCN(Cc3ccc(Cl)cc3)C2c2ccc(Cl)cc2)cc1	100	8.9	

SMILES	inhibition of growth at 25 µM (Trypanosoma cruzi [1]) [%]	IC50 (Trypanosoma cruzi [2]) [µM]	other results
Clc1ccc(CN2CCN(Cc3ccc(Cl)c(Cl)c3)C2c2ccc(Cl)c(Cl)c2)cc1Cl	30		
COc1ccc(C2N(Cc3ccc(Cl)cc3)CCN2Cc2ccc(Cl)cc2)cc1	100	5	
COc1ccc(CN2CCN(Cc3ccc(OC)cc3)C2/C=C/c2ccccc2)cc1	98.6	10	
Clc1ccc(CN2CCN(Cc3ccc(Cl)c(Cl)c3)C2c2ccco2)cc1Cl	93.9	4.1	Activity (Trypanosoma cruzi [3]): 30%; Activity (Trypanosoma cruzi [4]): 15%; Activity (Trypanosoma cruzi [5]): 10%; Activity (Trypanosoma cruzi [6]): 10%
COc1ccc(CNCCNCc2ccc(OC)cc2)cc1		16.2	
COc1ccc(CN2CCN(Cc3ccc(OC)cc3)C2C)cc1	40	37	
CN1CCN(c2ccccc2)C1c1ccccc1 (stereo unspecified)	0		
Brc1cccc(N2CCN(CN3CCN(c4cccc(Br)c4)C3)C2)c1	10.8		
Clc1ccc(N2CCN(Cc3ccccc3)C2c2ccccc2)cc1 (stereo unspecified)	70.4		
Clc1ccc(CN2CCN(Cc3ccc(Cl)c(Cl)c3)C2)cc1Cl	100	15.1	
Brc1ccc(N2CCN(CN3CCN(c4ccc(Br)cc4)C3)C2)cc1	0		
Cc1ccc(N2CCN(C)C2c2ccccc2)cc1 (stereo unspecified)	8.9		
Oc1ccccc1CN1CCN(Cc2ccccc2O)C1c1ccccc1	4.8		
Clc1ccc(CNCCNCc2ccc(Cl)cc2)cc1		2	
O=[N+]([O-])c1ccc(N2CCN(CN3CCN(c4ccc([N+](=O)[O-])cc4)C3)C2)cc1	0		
Clc1ccc(CN2CCN(Cc3ccc(Cl)cc3)C2/C=C/c2ccccc2)cc1	100	10.2	
c1ccc(CN2CCN(c3ccccc3)C2c2ccccc2)cc1 (stereo unspecified)	45.1		
c1ccc(CN2CCN(c3ccccc3)C2)cc1	17.2		
Clc1ccc(N2CCN(Cc3ccccc3)C2)cc1	64.7		

— ChEMBL document CHEMBL1142328, “Imidazolidines as new anti-Trypanosoma cruzi agents: biological evaluation and structure-activity relationships” (Bioorg Med Chem, 2008)
